Molecular target: T1, Fatty-acid amide hydrolase 1 (Rattus norvegicus, UniProt P97612)
T1 sequence (P97612 whole entry): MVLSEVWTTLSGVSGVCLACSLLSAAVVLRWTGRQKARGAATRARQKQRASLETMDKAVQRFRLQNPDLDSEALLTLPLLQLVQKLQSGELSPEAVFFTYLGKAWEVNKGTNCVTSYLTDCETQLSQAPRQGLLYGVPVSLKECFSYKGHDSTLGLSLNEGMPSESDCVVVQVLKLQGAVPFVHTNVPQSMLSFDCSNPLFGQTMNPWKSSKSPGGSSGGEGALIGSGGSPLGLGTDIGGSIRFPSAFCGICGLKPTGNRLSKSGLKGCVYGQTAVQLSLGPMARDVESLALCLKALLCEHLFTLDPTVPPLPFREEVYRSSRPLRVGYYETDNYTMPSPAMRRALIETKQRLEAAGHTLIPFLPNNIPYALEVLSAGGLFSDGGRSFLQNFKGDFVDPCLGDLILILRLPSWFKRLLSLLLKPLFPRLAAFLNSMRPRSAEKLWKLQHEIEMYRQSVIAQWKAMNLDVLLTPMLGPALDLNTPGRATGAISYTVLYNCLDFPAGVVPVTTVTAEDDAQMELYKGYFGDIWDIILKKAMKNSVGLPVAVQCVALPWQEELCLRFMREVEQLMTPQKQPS
Assay: Inhibition of rat brain FAAH using [3H]AEA as substrate
Method in brief: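 Brains (minus cerebella) of adult Wistar or Sprague-Dawley rats homogenized in HEPES/MgCl2 pH 7.0, washed by repeated centrifugation, preincubated 15 min at 37 °C, resuspended in Tris-HCl/EDTA/MgCl2 pH 7.4. 1 µg protein per assay mixed on ice with inhibitor, then 0.5 µM [3H]AEA with fatty acid-free BSA, 10 min at 37 °C. Charcoal/HCl stop, supernatant counted. At least five half-log concentrations, at least 3 experiments.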

## CCCCC/C=C\C/C=C\C/C=C\C/C=C\CCCC(=O)NCCc1c[nH]c2ccc(O)cc12
  IC50: 1200 nM

— ChEMBL document CHEMBL4138113, “Novel propanamides as fatty acid amide hydrolase inhibitors” (Eur J Med Chem, 2017)
